Results reported in ChEMBL document CHEMBL2331522, “Dibenzocyclooctadiene lignans and norlignans from fruits of Schisandra wilsoniana” (J Nat Prod, 2013).
Converted amounts (≈) assume the structure as drawn.

Tests used:
[1] = test system: Human immunodeficiency virus 1; test: Antiviral activity against HIV1 assessed as reduction in virus-induced cytopathogenicity; type: functional, organism-based
Outline: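 Test compounds were added to C8166 cells infected with HIV-1 and scored for protection from virus-induced cytopathic effect. The concentration giving 50% protection is reported as EC50.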

[2] = Cytotoxicity against human C8166 cells by MTT assay; type: cell-based
[3] = Therapeutic index, ratio of CC50 for human C8166 cells to EC50 for HIV1; type: cell-based; conditions: read-out: Ratio CC50/EC50

Compound	EC50 [1]	CC50 [2]	selectivity ratio [3]
COc1cc2c(c(OC)c1O)-c1c(cc(OC)c(OC)c1OC)C[C@H](C)[C@H](C)[C@H]2O [MARLIGNAN M]	3.42 µg/mL (≈ 8.17 µM)	32.1 µg/mL (≈ 76.7 µM)	9.39
COc1cc2c(c(O)c1OC)-c1c(cc(OC)c(OC)c1O)[C@H](O)[C@@H](C)[C@@H](C)C2 [MARLIGNAN N]	6.18 µg/mL (≈ 15.3 µM)	47.4 µg/mL (≈ 117 µM)	7.67
COc1c(O)cc2c(c1OC)-c1c(cc3c(c1OC)OCO3)C[C@H](C)[C@H](C)[C@H]2O [MARLIGNAN O]	5.84 µg/mL (≈ 14.5 µM)	70.6 µg/mL (≈ 175 µM)	12.1
COc1c2c(cc3c1-c1c(cc4c(c1O)OCO4)C[C@H](C)[C@H](C)[C@H]3OC)OCO2 [MARLIGNAN P]	3.18 µg/mL (≈ 7.94 µM)	74.6 µg/mL (≈ 186 µM)	23.5
COc1c2c(cc3c1-c1c(cc4c(c1O)OCO4)[C@H](OC)[C@@H](C)[C@@H](C)C3)OCO2 [MARLIGNAN Q]	4.22 µg/mL (≈ 10.5 µM)	22.5 µg/mL (≈ 56.2 µM)	5.33
COc1cc2c(c(O)c1OC)-c1c(cc3c(c1OC)OCO3)[C@H](OC)[C@@H](C)[C@@H](C)C2 [MARLIGNAN R]	3.87 µg/mL (≈ 9.29 µM)	36.7 µg/mL (≈ 88.1 µM)	9.48
COc1cc2c(c(OC)c1OC)-c1c(cc3c(c1O)OCO3)[C@H](OC)[C@@H](C)[C@@H](C)C2 [MARLIGNAN S]	4.14 µg/mL (≈ 9.94 µM)	42.8 µg/mL (≈ 103 µM)	10.3
COc1ccc(C(c2ccc(OC)c(O)c2)[C@H](C(=O)O)C(CO)CO)cc1O [MARLPHENOL E]	3.47 µg/mL (≈ 8.84 µM)	73.5 µg/mL (≈ 187 µM)	21.2
COc1ccc([C@@H](c2ccc3c(c2)OCO3)[C@H](C(=O)O)C(CO)CO)cc1O [MARLPHENOL F]	2.97 µg/mL (≈ 7.61 µM)	82.1 µg/mL (≈ 210 µM)	27.6
COc1cc(C(O)C(C(=O)O)C(CO)CO)ccc1O (stereo unspecified) [MARPHENOL C]	3.14 µg/mL (≈ 11 µM)	84.5 µg/mL (≈ 295 µM)	26.9
COc1cc(C(O)C(C(=O)O)C(CO)CO)cc(O)c1OC (stereo unspecified) [MARPHENOL D]	3.22 µg/mL (≈ 10.2 µM)	93.8 µg/mL (≈ 297 µM)	29.1
Cc1cn([C@H]2C[C@H](N=[N+]=[N-])[C@@H](CO)O2)c(=O)[nH]c1=O [ZIDOVUDINE]	0.0043 µg/mL (≈ 0.0161 µM)	> 200 µg/mL	> 46500
